Measured values gathered from unrelated publications.
pIC50: −log10 of the molar value.
Cell line: A549
Effect on: cell growth or viability

OC1CCN(c2ccc(/C=N/NC(=S)Nc3ccc(F)cc3)cc2)CC1  pIC50 (MTT; 24 h): 5.55
CCCCCC(=O)Nc1ccc(-c2ccc3ncn(CC4CC4)c(=O)c3c2)cn1  pIC50 (CCK-8; 72 h): 6.60
CC(C)[C@@H]1NC(=O)[C@@H](CCCNC(=N)N)NC(=O)[C@H]([C@@H](C)O)NC(=O)[C@@H](CCCN)NC(=O)[C@H](Cc2ccc(O)cc2)NC(=O)[C@@H](Cc2ccccc2)NC1=O  pIC50 (ATP luminescence): < 4.00
COc1cccc2c1C(=O)c1c(O)c3c(c(O)c1C2=O)C[C@@](O)(C(=O)CO)C[C@@H]3O[C@H]1C[C@H](N)[C@H](O)[C@H](C)O1  IC50 (MTT; 24 h): 0.69 µg/mL
CNC(=S)N/N=C/c1cccc2cc3ccccc3nc12  pIC50 (MTT; 48 h): 4.57
O=C(Nc1ccc(F)cc1)Nc1nc2cc(-c3ccc4ncn(Cc5ccccc5)c(=O)c4c3)ccc2s1  pIC50 (MTT; 72 h): 5.55
O=C(C=Cc1ccc(OCCCOc2ccc(C=CC(=O)c3cccs3)cc2)cc1)c1cccs1  pIC50 (MTT; 48 h): 4.03
NS(=O)(=O)c1ccc(-n2nc(C(=O)NN3C(=O)CCC3=O)cc2-c2ccccc2)cc1  pIC50 (fluorescence; 48 h): 4.62
CCCn1cnc2ccc(-c3ccc(N4CCC(C)CC4=O)nc3)cc2c1=O (centres unmarked)  pIC50 (CCK-8; 72 h): < 5.00
O=C(Nc1nc2cc(-c3ccc4ncn(Cc5ccccc5)c(=O)c4c3)ccc2s1)NC1CCCCC1  pIC50 (MTT; 72 h): 4.91
CCCn1cnc2ccc(-c3ccc(NC(=O)CNC(C)C)nc3)cc2c1=O  pIC50 (CCK-8; 72 h): < 5.00
COc1ccc(CNc2ccc(C(=O)O)cc2)cc1  pIC50 (resazurin; 72 h): < 4.00
C/C(=N/NC(=O)c1cn(-c2ccccc2)nc1-c1ccc(Br)cc1)c1c(O)cc(C)oc1=O  pIC50 (MTT; 48 h): 3.85
Cc1cc(NS(=O)(=O)c2ccc(NC(=O)/C(C#N)=C/c3ccc(N4CCOCC4)cc3)cc2)no1  pIC50 (MTT; 48 h): 3.96
CCCCC(=O)Nc1ccc(-c2ccc3ncn(CCC)c(=O)c3c2)c(F)n1  pIC50 (CCK-8; 72 h): < 5.00
O=c1c2cc(Cl)cc(Cl)c2nc(NNc2cccc(Cl)c2)n1-c1ccccc1  pIC50 (MTT; 48 h): < 3.70
CCCCC(=O)Nc1ccc(-c2ccc3ncn(CCC)c(=O)c3c2)cc1F  pIC50 (CCK-8; 72 h): < 5.00
C/C(=N\NC(=O)/N=C(\C)c1c(O)c2ccccc2oc1=O)c1c(O)c2ccccc2oc1=O  pIC50 (MTT; 48 h): 4.68
COc1cccc(NC(=O)Nc2nc3cc(-c4ccc5ncn(CCC6CCCCC6)c(=O)c5c4)ccc3s2)c1  pIC50 (MTT; 72 h): 5.90
COc1cccc(NC(=O)Cn2cc(COc3ncnc4[nH]cnc34)nn2)c1  pIC50 (MTT): 4.52
CCCCCC(=O)Nc1ccc(-c2ccc3ncn(CCC)c(=O)c3c2)cn1  pIC50 (CCK-8; 72 h): 6.77
O=C(Nc1cccc(C(F)(F)F)c1)Nc1nc2cc(-c3ccc4ncn(CCN5CCOCC5)c(=O)c4c3)ccc2s1  pIC50 (MTT; 72 h): 5.83
Cc1sc2c(c1C)C(c1ccc(Cl)cc1)=N[C@@H](CC(=O)NCCCCNC(=O)COc1cccc3c1C(=O)N(C1CCC(=O)NC1=O)C3=O)c1nnc(C)n1-2 (some centres unmarked)  pIC50 (CCK-8; 72 h): < 5.00
